These results are taken from ChEMBL document CHEMBL4834404, “Template-Hopping Approach Leads to Potent, Selective, and Highly Soluble Bromo and Extraterminal Domain (BET) Second Bromodomain (BD2) Inhibitors” (J Med Chem, 2021).

Converted amounts (≈) assume the structure as drawn.

One may read the pIC50 as −log10 of the IC50, conventionally taken in molar units. A lower pIC50 goes with a high IC50. Usually IC50 stands for the point on the concentration scale where inhibition reaches its midpoint. Low values mean inhibition by little substance, high ones a need for much substance. For orientation: clearance means the volume of plasma or blood freed of the substance per unit of time. Read a low clearance as a low capacity for elimination. In general, bioavailability refers to the share of a dose that reaches the circulation, judged against a reference dose that is usually intravenous. Low values mean little systemic uptake, high ones much systemic uptake. A word on the half-life: it is the time in which the quantity being followed falls by half. A high value points to slow decline. The term AUC denotes concentration integrated over time. Read a low AUC as less exposure. Usually kinetic solubility stands for the concentration staying in solution when a stock, usually in DMSO, is diluted into the medium. The fraction unbound is free concentration divided by total concentration. Higher therefore signals weak binding.

Series [1] addresses T1, Bromodomain-containing protein 2 (Homo sapiens, UniProt P25440). The experiment in a line: Inhibition of 6His-Thr-BRD2 (1 to 473 residues) BD2 domain Y386A or Y113A mutant (unknown origin) incubated for 30 mins by TR-FRET assay. On the technique in general: TR-FRET usually uses a lanthanide donor and a delayed reading to cut background.
Series [2] deals with Bromodomain-containing protein 4 (Homo sapiens, UniProt O60885, Y97A). As to the kind of experiment: Inhibition of 6His-Thr-BRD4 (1 to 477 residues) BD1 Y97A mutant (unknown origin) incubated for 30 mins by TR-FRET assay.
A short description of series [3]: Clearance in Wistar Han rat at 1 mg/kg, iv measured upto 7 hrs by LC-MS/MS analysis. It counts as ADME, organism-based. To be noted: in vivo. In short, it runs like this:
(§1)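 Surgically cannulated male Wistar Han rats (femoral vein dosing, jugular vein sampling), given 1 h iv infusion at target 1 mg/kg, 0.2 mg/mL in DMSO/10% (w/v) Kleptose HPB in saline (2:98 v/v); n = 1. Serial 25 μL blood samples predose to 7 h; parent compound by LC-MS/MS (LLQ 1−2 ng/mL); non-compartmental analysis of blood concentration−time profiles.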

Series [4] can be described thus: Inhibition of LPS-induced MCP1 production in PBMC (unknown origin). It counts as functional, tissue-based.
Series [5] in a line: Oral bioavailability in Wistar Han rat at 3 mg/kg measured upto 24 hrs by LC-MS/MS analysis. As to conditions: in vivo. It counts as ADME, organism-based. The method in brief:
(§2)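 Three naive male Wistar Han rats dosed by oral gavage at target 3 mg/kg, suspended in 1% (w/v) methylcellulose aq at 0.6 mg/mL. Serial 25 μL blood samples via tail vein up to 24 h; parent compound by LC-MS/MS (LLQ 1 ng/mL) against standards in control blood; non-compartmental PK analysis.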

For series [6], the target named is T2, Bromodomain testis-specific protein (Homo sapiens, UniProt Q58F21). The experiment in a line: Inhibition of 6His-FLAG-Tev-BRDT (1 to 397 residues) BD1 domain (unknown origin) incubated for 30 mins by TR-FRET assay.
The nature of series [7]: Dose normalized AUC in Wistar Han rat at 3 mg/kg, po measured upto 24 hrs by LC-MS/MS analysis. It counts as ADME, organism-based. As to conditions: in vivo. The method in brief: as §2
Series [8] in a line: Volume of distribution at steady state in Wistar Han rat at 1 mg/kg, iv measured upto 7 hrs by LC-MS/MS analysis. The class given is ADME, organism-based. To be noted: in vivo, read-out: Vdss. The method in brief: as §1
The nature of series [9]: Metabolic stability in human Hepatocyte assessed as intrinsic clearance at 0.5 uM incubated for 120 mins by LC-MS/MS analysis. The class given is ADME, tissue-based. As to conditions: hepatocytes, 2 h.
Series [10] is described as follows: Unbound clearance in Wistar Han rat at 1 mg/kg, iv measured upto 7 hrs by LC-MS/MS analysis. The class given is ADME, organism-based. As to conditions: in vivo.
Series [11] is described as follows: Metabolic stability in rat Hepatocyte assessed as intrinsic clearance at 0.5 uM incubated for 60 mins by LC-MS/MS analysis. The class given is ADME, tissue-based. To be noted: hepatocytes, 1 h.
A further series concerns Blood. As to the kind of experiment: Inhibition of LPS-stimulated MCP-1 production in human whole blood incubated for 24 hrs by mesoscale assay. It counts as functional, tissue-based. The method in brief:
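Sodium-heparinized human whole blood preincubated 30 min with compound (DMSO dilutions, 140× stocks) at 37 °C, 5% CO₂, then stimulated with Salmonella typhosa LPS (200 ng/mL final) for 24 h. PBS added, plates centrifuged, supernatant MCP-1 quantified by MesoScale Discovery immunoassay.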

Series [12] addresses Voltage-gated inwardly rectifying potassium channel KCNH2 (Homo sapiens, UniProt Q12809). As to the kind of experiment: Inhibition of human ERG.
The species named for a further series is Homo sapiens. As to the kind of experiment: Selectivity index, ratio of pIC50 of BRD4 BD1 (unknown origin) to pIC50 of BRD4 BD2 (unknown origin).
The target of series [13] is T3, Bromodomain-containing protein 3 (Homo sapiens, UniProt Q15059). The experiment in a line: Inhibition of 6His-Thr-BRD3 (1 to 435 residues) BD2 domain Y348A or Y73A mutant (unknown origin) incubated for 30 mins by TR-FRET assay.
Target sequence in this assay (Q15059 2-726 limits assumed): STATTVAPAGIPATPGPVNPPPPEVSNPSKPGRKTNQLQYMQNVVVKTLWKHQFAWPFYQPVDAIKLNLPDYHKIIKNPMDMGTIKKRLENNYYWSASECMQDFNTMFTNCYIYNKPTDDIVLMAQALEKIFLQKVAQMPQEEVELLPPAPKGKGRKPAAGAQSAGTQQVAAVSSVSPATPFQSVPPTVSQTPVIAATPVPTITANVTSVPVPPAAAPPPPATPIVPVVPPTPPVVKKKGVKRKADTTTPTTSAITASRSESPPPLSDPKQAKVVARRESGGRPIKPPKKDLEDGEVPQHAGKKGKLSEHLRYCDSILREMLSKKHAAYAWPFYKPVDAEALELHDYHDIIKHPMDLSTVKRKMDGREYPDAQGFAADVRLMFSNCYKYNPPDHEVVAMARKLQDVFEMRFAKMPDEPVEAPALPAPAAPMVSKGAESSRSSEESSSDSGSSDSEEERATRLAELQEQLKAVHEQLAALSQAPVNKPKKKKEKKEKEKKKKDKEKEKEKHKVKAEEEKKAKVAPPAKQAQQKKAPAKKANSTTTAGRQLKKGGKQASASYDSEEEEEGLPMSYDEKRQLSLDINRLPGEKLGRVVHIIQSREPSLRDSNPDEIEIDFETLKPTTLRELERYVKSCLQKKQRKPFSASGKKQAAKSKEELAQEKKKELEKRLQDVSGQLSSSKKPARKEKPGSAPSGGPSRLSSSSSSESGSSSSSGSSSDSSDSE
The target of series [14] is T3, Bromodomain-containing protein 3. The experiment in a line: Inhibition of 6His-Thr-BRD3 (1 to 435 residues) BD1 domain (unknown origin) incubated for 30 mins by TR-FRET assay.
Target sequence in this assay (Q15059 whole entry, the tested form may be a part): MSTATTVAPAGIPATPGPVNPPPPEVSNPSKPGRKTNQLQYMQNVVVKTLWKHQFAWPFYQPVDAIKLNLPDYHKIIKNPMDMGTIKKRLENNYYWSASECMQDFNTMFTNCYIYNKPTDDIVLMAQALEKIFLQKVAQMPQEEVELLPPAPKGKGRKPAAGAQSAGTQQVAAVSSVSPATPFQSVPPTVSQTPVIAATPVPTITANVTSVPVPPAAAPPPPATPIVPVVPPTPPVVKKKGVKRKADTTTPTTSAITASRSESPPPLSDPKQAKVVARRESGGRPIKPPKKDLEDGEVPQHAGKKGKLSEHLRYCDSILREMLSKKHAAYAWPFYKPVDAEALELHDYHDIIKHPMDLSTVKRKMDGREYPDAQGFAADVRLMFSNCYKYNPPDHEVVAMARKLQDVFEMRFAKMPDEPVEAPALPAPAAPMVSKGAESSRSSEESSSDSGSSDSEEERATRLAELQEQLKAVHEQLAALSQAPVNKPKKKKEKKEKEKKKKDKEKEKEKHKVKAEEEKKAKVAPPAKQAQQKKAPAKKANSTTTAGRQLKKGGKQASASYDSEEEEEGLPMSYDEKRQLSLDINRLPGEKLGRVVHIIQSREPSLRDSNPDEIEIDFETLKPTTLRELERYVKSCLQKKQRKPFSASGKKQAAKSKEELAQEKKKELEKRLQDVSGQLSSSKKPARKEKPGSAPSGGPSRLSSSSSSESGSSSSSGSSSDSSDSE
The nature of series [15]: Half life in Wistar Han rat at 1 mg/kg, iv measured upto 7 hrs by LC-MS/MS analysis. The class given is ADME, organism-based. As to conditions: in vivo. In short, it runs like this:
as §1

Series [16] deals with T2, Bromodomain testis-specific protein. The experiment in a line: Inhibition of 6His-FLAG-Tev-BRDT (1 to 397 residues) BD2 domain Y309A or Y66A mutant (unknown origin) incubated for 30 mins by TR-FRET assay.
A short description of series [17]: Permeability of compound. It counts as ADME. As to conditions: not told; read-out: permeability.
Series [18] is described as follows: AUC in Wistar Han rat at 1 mg/kg, iv measured upto 7 hrs by LC-MS/MS analysis. The class given is ADME, organism-based. Further details: route intravenous, dose 1 mg/kg, time <=7. As to conditions: in vivo. In short, it runs like this:
as §1

Series [19] is described as follows: Solubility of compound by CLND assay. The class given is physicochemical.
Series [20] deals with T1, Bromodomain-containing protein 2. As to the kind of experiment: Inhibition of 6His-Thr-BRD2 (1 to 473 residues) BD1 domain (unknown origin) incubated for 30 mins by TR-FRET assay.
For the next series, the target named is Albumin (Homo sapiens, UniProt P02768). As to the kind of experiment: Binding affinity to human serum albumin. It counts as ADME. To be noted: isolated protein. In short, it runs like this:
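Chromatographic binding on chemically bonded HSA column (50 × 3 mm), 1.8 mL/min; mobile phase 50 mM ammonium acetate pH 7.4 with 2-propanol gradient (0−30% over 3 min, hold to 6 min, back to 0%); gradient retention time recorded.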

The target in series [21] is Bromodomain-containing protein 4 (Homo sapiens, UniProt O60885, Y390A). The experiment in a line: Inhibition of 6His-Thr-BRD4 (1 to 477 residues) BD2 domain Y390A mutant (unknown origin) incubated for 30 mins by TR-FRET assay.
Series [22] can be described thus: Fraction unbound in Wistar Han rat at 1 mg/kg, iv measured upto 4 hrs by LC-MS/MS analysis. It counts as ADME, organism-based. In short, it runs like this:
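Control Wistar Han rat blood dialyzed against PBS by rapid equilibrium dialysis, 4 h at 37 °C, compound at 200 and 1000 ng/mL; matrix-matched aliquots analysed by LC-MS/MS; unbound fraction from buffer/blood peak area ratios, mean of the two concentrations.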

Chain of Voltage-gated inwardly rectifying potassium channel KCNH2 (Q12809 whole entry): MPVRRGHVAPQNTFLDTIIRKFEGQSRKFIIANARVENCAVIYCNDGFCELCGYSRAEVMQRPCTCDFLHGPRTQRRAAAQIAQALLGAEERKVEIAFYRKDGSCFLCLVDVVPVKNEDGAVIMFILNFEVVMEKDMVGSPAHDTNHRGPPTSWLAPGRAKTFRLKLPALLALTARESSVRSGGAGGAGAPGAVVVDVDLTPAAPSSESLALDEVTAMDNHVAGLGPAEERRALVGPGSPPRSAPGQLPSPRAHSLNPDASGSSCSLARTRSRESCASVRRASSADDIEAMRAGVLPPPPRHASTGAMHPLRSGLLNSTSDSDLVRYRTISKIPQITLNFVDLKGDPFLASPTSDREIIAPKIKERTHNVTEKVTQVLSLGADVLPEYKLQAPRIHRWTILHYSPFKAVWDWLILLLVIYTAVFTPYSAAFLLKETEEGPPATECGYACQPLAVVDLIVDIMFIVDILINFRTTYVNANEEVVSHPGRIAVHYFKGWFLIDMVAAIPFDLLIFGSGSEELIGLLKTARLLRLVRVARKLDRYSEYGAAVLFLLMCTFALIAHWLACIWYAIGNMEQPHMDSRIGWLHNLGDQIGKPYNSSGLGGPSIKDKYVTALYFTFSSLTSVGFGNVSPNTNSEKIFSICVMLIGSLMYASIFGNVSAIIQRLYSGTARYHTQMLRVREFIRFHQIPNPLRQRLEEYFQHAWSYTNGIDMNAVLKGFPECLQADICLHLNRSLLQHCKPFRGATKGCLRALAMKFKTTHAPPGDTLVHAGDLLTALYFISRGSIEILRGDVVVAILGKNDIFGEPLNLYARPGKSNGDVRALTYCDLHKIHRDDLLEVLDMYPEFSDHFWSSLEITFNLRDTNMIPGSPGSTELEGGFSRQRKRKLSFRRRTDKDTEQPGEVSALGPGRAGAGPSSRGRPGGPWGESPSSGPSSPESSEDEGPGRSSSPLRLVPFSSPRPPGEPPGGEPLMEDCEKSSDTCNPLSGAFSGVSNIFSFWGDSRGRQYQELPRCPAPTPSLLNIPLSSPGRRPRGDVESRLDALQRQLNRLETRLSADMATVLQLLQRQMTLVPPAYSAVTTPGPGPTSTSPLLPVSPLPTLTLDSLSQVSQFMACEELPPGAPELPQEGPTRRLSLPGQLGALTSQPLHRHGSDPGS
T1 sequence (P25440 whole entry, the tested form may be a part): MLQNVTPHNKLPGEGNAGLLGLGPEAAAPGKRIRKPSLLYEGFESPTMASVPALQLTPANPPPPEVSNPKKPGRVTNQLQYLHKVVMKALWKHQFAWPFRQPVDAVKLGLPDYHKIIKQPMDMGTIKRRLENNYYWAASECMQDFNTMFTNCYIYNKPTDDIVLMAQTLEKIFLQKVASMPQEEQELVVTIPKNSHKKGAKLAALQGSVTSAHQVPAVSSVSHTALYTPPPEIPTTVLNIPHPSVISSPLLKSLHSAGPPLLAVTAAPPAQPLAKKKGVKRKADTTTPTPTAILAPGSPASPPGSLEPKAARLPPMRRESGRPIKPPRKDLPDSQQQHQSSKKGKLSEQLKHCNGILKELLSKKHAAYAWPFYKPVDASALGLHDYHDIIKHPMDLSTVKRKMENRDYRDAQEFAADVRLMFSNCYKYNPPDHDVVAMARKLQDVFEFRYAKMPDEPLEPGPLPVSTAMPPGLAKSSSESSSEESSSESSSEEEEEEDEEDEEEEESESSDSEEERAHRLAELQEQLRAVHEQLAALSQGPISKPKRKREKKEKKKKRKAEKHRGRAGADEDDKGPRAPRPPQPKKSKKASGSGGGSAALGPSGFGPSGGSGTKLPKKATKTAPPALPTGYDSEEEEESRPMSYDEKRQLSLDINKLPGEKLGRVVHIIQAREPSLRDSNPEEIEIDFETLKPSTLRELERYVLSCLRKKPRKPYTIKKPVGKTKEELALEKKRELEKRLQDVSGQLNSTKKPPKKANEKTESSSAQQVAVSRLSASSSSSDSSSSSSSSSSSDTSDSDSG
Chain of Albumin (P02768 whole entry): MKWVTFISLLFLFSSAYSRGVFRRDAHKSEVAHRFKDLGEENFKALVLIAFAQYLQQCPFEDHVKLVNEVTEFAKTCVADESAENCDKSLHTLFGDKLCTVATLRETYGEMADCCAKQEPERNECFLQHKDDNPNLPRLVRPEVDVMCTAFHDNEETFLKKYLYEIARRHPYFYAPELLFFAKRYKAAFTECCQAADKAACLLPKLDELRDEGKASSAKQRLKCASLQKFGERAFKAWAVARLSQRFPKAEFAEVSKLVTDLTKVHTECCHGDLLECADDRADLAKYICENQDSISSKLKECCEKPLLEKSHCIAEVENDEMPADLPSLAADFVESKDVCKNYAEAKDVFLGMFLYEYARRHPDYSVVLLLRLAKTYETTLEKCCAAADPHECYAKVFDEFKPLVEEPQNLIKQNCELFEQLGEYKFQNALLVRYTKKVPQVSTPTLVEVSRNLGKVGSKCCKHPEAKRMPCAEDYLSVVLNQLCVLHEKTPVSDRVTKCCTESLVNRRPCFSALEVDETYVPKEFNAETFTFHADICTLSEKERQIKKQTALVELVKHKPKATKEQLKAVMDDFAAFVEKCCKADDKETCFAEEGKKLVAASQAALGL

In the case of `CCNC(=O)c1cc(Cc2cccc3[nH]ccc23)nc(-c2cn(C)nn2)c1`, the results for the pIC50 in series [1], in series [13] and in [16] were 7.3, 7.5 and 7.3, respectively. Further, the IC50 in series [2] was 10 µM; in series [4], 0.0251 µM; in series [6] it was 25.1 µM; with Blood it was 0.398 µM; in [12] it was 31.6 µM; in [14] it was 31.6 µM. The IC50 in [20] was 25.1 µM; in series [21], 0.0316 µM. Further, the clearance in [3] was 21 mL/min/kg. The compound further registered a bioavailability in series [5] of 31%. In series [7], the AUC/dose was found to be 15 kg·min/L. The Vd in series [8] amounted to 1.1 L/kg. In addition, the CLH is < 0.45 mL/min/g in series [9] and 1.98 mL/min/g in [11]. Also, in [10], the CL free came to 205 mL/min/kg. Besides, the Ratio pIC50 in the series listed under Homo sapiens is 315. Also, in series [15], the half-life is 52.2 min. For the same compound, the Papp in series [17] was determined as 30 ×10⁻⁶ cm/s. For the same compound, in series [18], the AUC at 7 h worked out at 778 ng·h/mL. Besides, the solubility (kinetic) in [19] is ≥ 148 µg/mL. This compound also yielded an Activity on Albumin of 90%.

In the case of `CCNC(=O)c1ccc(OCc2cccc(C)n2)c(-c2cn(C)nn2)c1`, the pIC50 in [1] was determined as 5.8; in series [13] it was 6.5; in [16], 6.4. Also, the IC50 in [2] was 50.1 µM; in series [4] it was 0.251 µM; in [6], > 50.1 µM; with Blood it was 2.51 µM; in series [12] it was > 50.1 µM; in series [14], > 50.1 µM. Also, the figures for the IC50 in series [20] and in series [21] were > 50.1 µM and 0.251 µM, respectively. This compound had a clearance in series [3] of 19 mL/min/kg. The compound also showed a bioavailability in series [5] of 59%. The same compound showed an AUC/dose in [7] of 30 kg·min/L. The Vd in series [8] worked out at 0.7 L/kg. For the same compound, the figures for the CLH in series [9] and in series [11] were 1.18 mL/min/g and 1.09 mL/min/g, respectively. Further, in series [22], the fraction unbound at 4 h is 0.19. The compound further registered a CL free in series [10] of 102 mL/min/kg. Further, the Ratio pIC50 in the series filed under Homo sapiens was found to be 200. Moreover, in series [15], the half-life is 27 min. Further, the Papp in series [17] is 47 ×10⁻⁶ cm/s. Also, the area under the curve (AUC) at 7 h in series [18] is 873 ng·h/mL. Also, the kinetic solubility in series [19] was ≥ 137 µg/mL. In addition, the Activity on Albumin was found to be 84%.

Take `C[C@H](Oc1ccc(C(=O)NC2CC2)cc1-c1cn(C)nn1)c1ccccn1`: the pIC50 in [1] amounted to 6.6; in series [13], 7.1. Moreover, the concentration for half-maximal inhibition (IC50) in series [2] was 5.01 µM; in series [4], 0.0158 µM; in the series with Blood it was 0.398 µM; in series [12], 39.8 µM; in series [14] it was 12.6 µM; in series [20], 39.8 µM. In series [21], 0.0501 µM corresponded to half-maximal inhibition (IC50). The same compound displayed a clearance in [3] of 14 mL/min/kg. In series [5], this compound displayed a bioavailability of 32%. In addition, the AUC/dose in series [7] was 23 kg·min/L. Besides, in [8], the Vd was found to be 1.8 L/kg. Also, the figures for the CLH in [9] and in series [11] were < 0.45 mL/min/g and < 0.8 mL/min/g, respectively. Further, in series [22], the fraction unbound at 4 h turned out to be 0.76. Also, the CL free in series [10] is 19 mL/min/kg. Besides, the Ratio pIC50 in the series filed under Homo sapiens is 100. The half-life in series [15] was 99 min. In addition, the Papp in series [17] stood at 15 ×10⁻⁶ cm/s. In series [18], this compound displayed an AUC at 7 h of 1180 ng·h/mL. In addition, in [19], the solubility (kinetic) was 145 µg/mL (≈ 399 µM). Also, the Activity on Albumin is 84%.
